Values after ≈ are worked out from the molar mass of the structure shown.
What was measured:
Type in all cases: functional
[1] = system: Staphylococcus epidermidis; test: Antibacterial activity against methicillin-sensitive Staphylococcus epidermidis ATCC 12228 assessed as reduction in bacterial growth incubated for 18 hrs by agar dilution method; conditions: ATCC 12228, 18 h
Procedure, shortened: (§1)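 CLSI agar dilution MIC. Stocks at 1920 μg/ml in 0.2% DMSO, twofold diluted and mixed into agar plates to final 0.03–128 µg/mL. Inoculum set to 0.5 turbidity, diluted 10-fold and applied by multipoint inoculator within 30 min, about 10^4 CFU per spot. Plates incubated 35 ± 2°C for 18 h. MIC is the lowest concentration with no visible growth.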

[2] = system: Staphylococcus epidermidis; test: Antibacterial activity against methicillin-resistant Staphylococcus epidermidis 16-5 assessed as reduction in bacterial growth incubated for 18 hrs by agar dilution method; conditions: 16-5, 18 h; procedure, shortened: as §1
Staphylococcus aureus [3] = test: Antibacterial activity against methicillin-sensitive Staphylococcus aureus ATCC 29213 assessed as reduction in bacterial growth incubated for 18 hrs by agar dilution method; conditions: ATCC 29213, 18 h; procedure, shortened: as §1
Staphylococcus aureus [4] = test: Antibacterial activity against methicillin-resistant Staphylococcus aureus ATCC 33591 assessed as reduction in bacterial growth incubated for 18 hrs by agar dilution method; conditions: ATCC 33591, 18 h; procedure, shortened: as §1

SMILES	MIC [1] [µg/mL]	MIC [2] [µg/mL]	MIC (Staphylococcus aureus [3]) [µg/mL]	MIC (Staphylococcus aureus [4]) [µg/mL]
C=C[C@]1(C)C[C@@H](OC(=O)CS[C@@H]2CC[C@H](C(=O)OCC)C[C@H]2NS(=O)(=O)c2ccc(OC)cc2)[C@]2(C)[C@H](C)CC[C@]3(CCC(=O)[C@H]32)[C@@H](C)[C@@H]1O	0.25 (≈ 0.341 µM)	0.5 (≈ 0.681 µM)	0.5 (≈ 0.681 µM)	0.25 (≈ 0.341 µM)
C=C[C@]1(C)C[C@@H](OC(=O)CS[C@@H]2CC[C@H](C(=O)O)C[C@H]2N)[C@]2(C)[C@H](C)CC[C@]3(CCC(=O)[C@H]32)[C@@H](C)[C@@H]1O	2 (≈ 3.73 µM)	4 (≈ 7.47 µM)	32 (≈ 59.7 µM)	32 (≈ 59.7 µM)
C=C[C@]1(C)C[C@@H](OC(=O)CS[C@@H]2CC[C@H](C(=O)OCC)C[C@H]2NS(=O)(=O)c2ccc(Cl)cc2)[C@]2(C)[C@H](C)CC[C@]3(CCC(=O)[C@H]32)[C@@H](C)[C@@H]1O	0.5 (≈ 0.677 µM)	0.5 (≈ 0.677 µM)	1 (≈ 1.35 µM)	0.5 (≈ 0.677 µM)
C=C[C@]1(C)C[C@@H](OC(=O)CS[C@@H]2CC[C@H](C(=O)OCC)C[C@H]2NS(=O)(=O)c2ccc(C#N)cc2)[C@]2(C)[C@H](C)CC[C@]3(CCC(=O)[C@H]32)[C@@H](C)[C@@H]1O	0.25 (≈ 0.343 µM)	0.5 (≈ 0.686 µM)	1 (≈ 1.37 µM)	1 (≈ 1.37 µM)
C=C[C@]1(C)C[C@@H](OC(=O)CS[C@@H]2CC[C@H](C(=O)OCC)C[C@H]2N)[C@]2(C)[C@H](C)CC[C@]3(CCC(=O)[C@H]32)[C@@H](C)[C@@H]1O	0.25 (≈ 0.443 µM)	0.25 (≈ 0.443 µM)	1 (≈ 1.77 µM)	1 (≈ 1.77 µM)
C=C[C@]1(C)C[C@@H](OC(=O)CS[C@@H]2CC[C@H](C(=O)OCC)C[C@H]2NS(=O)(=O)c2ccc(NC(C)=O)cc2)[C@]2(C)[C@H](C)CC[C@]3(CCC(=O)[C@H]32)[C@@H](C)[C@@H]1O	0.5 (≈ 0.657 µM)	0.5 (≈ 0.657 µM)	0.5 (≈ 0.657 µM)	0.5 (≈ 0.657 µM)
C=C[C@]1(C)C[C@@H](OC(=O)CS[C@@H]2CC[C@H](C(=O)OCC)C[C@H]2NS(=O)(=O)c2ccc([N+](=O)[O-])cc2)[C@]2(C)[C@H](C)CC[C@]3(CCC(=O)[C@H]32)[C@@H](C)[C@@H]1O	0.5 (≈ 0.668 µM)	0.5 (≈ 0.668 µM)	1 (≈ 1.34 µM)	1 (≈ 1.34 µM)
C=C[C@]1(C)C[C@@H](OC(=O)CS[C@@H]2CC[C@H](C(=O)OCC)C[C@H]2NS(=O)(=O)c2ccc(F)cc2)[C@]2(C)[C@H](C)CC[C@]3(CCC(=O)[C@H]32)[C@@H](C)[C@@H]1O	0.5 (≈ 0.693 µM)	1 (≈ 1.39 µM)	1 (≈ 1.39 µM)	1 (≈ 1.39 µM)
C=C[C@]1(C)C[C@@H](OC(=O)CS[C@@H]2CC[C@H](C(=O)OCC)C[C@H]2NS(=O)(=O)c2ccc(C)cc2)[C@]2(C)[C@H](C)CC[C@]3(CCC(=O)[C@H]32)[C@@H](C)[C@@H]1O	0.25 (≈ 0.348 µM)	0.5 (≈ 0.696 µM)	1 (≈ 1.39 µM)	1 (≈ 1.39 µM)
C=C[C@]1(C)C[C@@H](OC(=O)CS[C@@H]2CC[C@H](C(=O)OCC)C[C@H]2NS(=O)(=O)c2ccccc2)[C@]2(C)[C@H](C)CC[C@]3(CCC(=O)[C@H]32)[C@@H](C)[C@@H]1O	0.5 (≈ 0.71 µM)	1 (≈ 1.42 µM)	1 (≈ 1.42 µM)	0.5 (≈ 0.71 µM)
C=C[C@]1(C)C[C@@H](OC(=O)CS[C@@H]2CC[C@H](C(=O)OCC)C[C@H]2NS(=O)(=O)c2ccc(C(C)=O)cc2)[C@]2(C)[C@H](C)CC[C@]3(CCC(=O)[C@H]32)[C@@H](C)[C@@H]1O	0.25 (≈ 0.335 µM)	0.25 (≈ 0.335 µM)	0.25 (≈ 0.335 µM)	0.25 (≈ 0.335 µM)
C=C[C@]1(C)C[C@@H](OC(=O)CS[C@@H]2CC[C@@H](N)C[C@H]2O)[C@]2(C)[C@H](C)CC[C@]3(CCC(=O)[C@H]32)[C@@H](C)[C@@H]1O [LEFAMULIN]	≤ 0.03	0.25 (≈ 0.492 µM)	0.25 (≈ 0.492 µM)	0.5 (≈ 0.985 µM)
C=C[C@]1(C)C[C@@H](OC(=O)CS[C@@H]2CC[C@H](C(=O)OCC)C[C@H]2NS(=O)(=O)c2ccc(Br)cc2)[C@]2(C)[C@H](C)CC[C@]3(CCC(=O)[C@H]32)[C@@H](C)[C@@H]1O	1 (≈ 1.28 µM)	1 (≈ 1.28 µM)	1 (≈ 1.28 µM)	1 (≈ 1.28 µM)
